Reference: the EternaBench riboswitch data

Test system: MS2 coat protein
Assay: apparent Kd, MS2 coat protein; higher = weaker binding; RNA-MaP array
Outline: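 Designed RNAs were transcribed in place on an Illumina sequencing chip from sequenced DNA templates. At room temperature and with or without input ligand, they were incubated with fluorescently labeled MS2 coat protein from 1.5 nM to 3 μM, for 0.8–1.5 h at the lowest and 10–20 min at the highest concentrations. Apparent Kd is the median of the binding-curve fits made per cluster, with designs measured on fewer than 10 clusters excluded.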

[1] = designed as: OFF switch for flavin mononucleotide, no ligand
[2] = ligand present: flavin mononucleotide, designed as: OFF switch for flavin mononucleotide
[3] = designed as: ON switch for flavin mononucleotide, no ligand
[4] = ligand present: flavin mononucleotide, designed as: ON switch for flavin mononucleotide
[5] = designed as: ON switch for tryptophan, no ligand
[6] = ligand present: tryptophan, designed as: ON switch for tryptophan

Sequence	apparent Kd [1]	apparent Kd [2]	apparent Kd [3]	apparent Kd [4]	further results
UUCAUUUUCUAGGAUAUGUACCAGAAAAUAGUUACAGAAGGAGAGACAUGAGGAUCACCCAUGUUGGCAACAGC	0.0107 µM	0.0116 µM	–	–	–
GUUCCCUCACAGAAGGAGUGUGUUAGUUGCACAUGAGGAUCACCCAUGUAAUAAACACGUGGCCACUAGGAUAUGUUAAACUGC	–	–	0.0129 µM	0.0108 µM	–
ACUGCGCACGGGCUCCACAUGAGGAUCACCCAUGUUGAACUGAGAAGGGAAAGAAGAAACUACAUUCAGGAUAUCAUUUCACCA	0.0445 µM	0.0466 µM	–	–	–
CAUCAGGGAUCAGGAUAUACAAUGGGUACAUGAGGAUCACCCAUGUAGACGCCAACACUGUCAUUGUAGAAGGGAUUGAGCGAA	–	–	0.0551 µM	0.0298 µM	–
GGGUUACACACAUGAGGAUCACCCAUGUUUGCGUGGGCGGGCAGAAGGAGAACCGGAUUACACUUCUAGGAUAUGCAGAUGAUC	–	–	0.0236 µM	0.0282 µM	–
AGAUUUGCAGGAUAUACCGGUACAAACAUGAGGAUCACCCAUGUAACGCAUGGUCAGUGAGUAGAAGGGCACGUAG	0.0314 µM	0.024 µM	–	–	–
ACCAGGCAAGGAUAUGGUUCUGUAAACAUGAGGAUCACCCAUGUAUUUAAUUCAUGUUGGCCAGAAGGUGCUUUCG	0.0149 µM	0.0133 µM	–	–	–
UGCGACAAGUGAAUACUUUGUUCUAGAGAUACCAGUUCCCGAGUGAACCCUUGGCAGCUCCCAACAUGAGGAUCACCCAUGUAUU	–	–	–	–	apparent Kd (designed as: OFF switch for theophylline, no ligand): 0.0145 µM; apparent Kd (ligand present: theophylline, designed as: OFF switch for theophylline): 0.0285 µM
UGAAAUUUGGAGAAGGGACGCACGUGGUAGUGGCUACAUGAGGAUCACCCAUGUUAAUUGAUCAGUCAGGAUAUCCGGUUGUUC	0.0181 µM	0.0221 µM	–	–	–
AGUCUUCUCGUAAGGAUAUUUAGGAAUUCAUCUCCAAAGAAGGUACAUGAGGAUCACCCAUGUGAAGGGCUUUU	0.0128 µM	0.0248 µM	–	–	–
GGACAAGAAGAGAAGGGCUUACCAAACCUCAACAUGAGGAUCACCCAUGUCAAAGUGGAAGCAUAGCAGGAUAUCUAACAGCGC	0.00809 µM	0.00772 µM	–	–	–
UGCCAGGCACAGAAGGUAGCGUGUCCUCAAGACAUGAGGAUCACCCAUGUGGAAAGAUUAAGACCUAAGGAUAUGUGUAUCACC	0.143 µM	0.0939 µM	–	–	–
UCUCAUAUGGAAGGAUAUCAUACCUUGUCGAGAUGAGAAGGUCCGUAUGGACAUAACAUGAGGAUCACCCAUGUUUCUUGUGUU	–	–	0.188 µM	0.128 µM	–
UCGCGUCUAGCUCAGGAUAUUGUGCCUGAUACAUGAGGAUCACCCAUGUCCUAAGUGCAAACCAACAAGAAGGGAGCUAAGCAUGU	–	–	0.0139 µM	0.0132 µM	–
UCUCUUAAAGCAGGAUAUGAAAUCCACCAGGAAUCAGAAGGGCUCAACGUUACAUGAGGAUCACCCAUGUCCCUUAUGACAAUA	0.00783 µM	0.00935 µM	–	–	–
CGACGAUCAGAAGGAUAUUAAAUCGUCAAUCUCGUGACAUGAGGAUCACCCAUGUAGCCCGUGGUUAAGAAGGUCUUGGUUGUG	0.0924 µM	0.058 µM	–	–	–
CCAAAGUAAGGAUAUCGAAGAACCACAACCGACGGAACGAACGAGAAGGUACAUGAGGAUCACCCAUGUGAUAG	0.0116 µM	0.0197 µM	–	–	–
AGGAAUGUCACGGCCGCCACUGACGCUAAAAUGGGCUCGAGCCGACAUGAGGAUCACCCAUGUUCCAGGACCGGGUGAAUCCUGG	–	–	–	–	apparent Kd [5]: 0.174 µM; apparent Kd [6]: 0.123 µM

Sequence	apparent Kd [1]	apparent Kd [2]	apparent Kd [3]	apparent Kd [4]	further results
CGAACUAGCUAGAAGGAACAGGCGACUAAAGUGUUAGGAUAUAGGCGUAUGUGCAGACAUGAGGAUCACCCAUGUGUCGAAUUU	0.0178 µM	0.0147 µM	–	–	–
CGACAGCACAUAGGAUAUCAGCAAGAACUAACAUGAGGAUCACCCAUGUAUGGAUGAACAUAAAAUGAGAAGGAAGGCGAAUUA	–	–	0.0222 µM	0.0179 µM	–
AAUCAACUUAGAGGAUAUAAGCUUAAAAUAGGGUUAGAAGGCUAUGGUACUAAUGAUCCGUCAACAUGAGGAUCACCCAUGUAG	0.045 µM	0.0372 µM	–	–	–
UCCGGCGUUGACUAGGAUAUACGGAGGGUAACAUGAGGAUCACCCAUGUAAAGAACUAAAACAGCGUAGAAGGAGUCCAAAGCGAC	–	–	0.028 µM	0.0192 µM	–
CGAUUACAUGAGGAUCACCCAUGUCAGGAUAUAAUUUGCACAGCCGGGCAGGCCGUGGUUAGAAGGGACGUACA	0.00909 µM	0.00875 µM	–	–	–
UCCAUACGGUAGGAUAUAUGUACCCAGAAGGGCAUAGAAGGACCCACAUGAGGAUCACCCAUGUUCCUUUGGUG	0.0244 µM	0.0305 µM	–	–	–
UCUAACAUGAGGAUCACCCAUGUACCGUCCCGAGGACCGGUACGGCCGCCACUCGUCUUGCUAAAACUGAAGUGAUCACAAGCCU	–	–	–	–	apparent Kd [5]: 0.0202 µM; apparent Kd [6]: 0.0308 µM
UGAAUACAUGAGGAUCACCCAUGUUACGACCUCACAGGAUAUCAGAUAAAGGCUCUCAUCUGAGAAGGGUGGCUCC	–	–	0.0633 µM	0.0388 µM	–
GUAACGGAAGGAUAUACGCUUUAAUGGACAGGUUCGAUGGCACAUGAGGAUCACCCAUGUAGAAGGUCCCUAAA	0.0108 µM	0.0134 µM	–	–	–
CUCGUUUAAGAGGAUAUUUCGUCCGCUCUCGGGAAAGAAGGCUUGACAUGAGGAUCACCCAUGUAUACGUUGGA	0.00946 µM	0.0139 µM	–	–	–
UAACAUUGCUAGAAGGGCGGUCAUCAGAUGGCCGCAGGAUAUAGACAUGAGGAUCACCCAUGUGAAGGGCAGGUUGUUCUAGUU	–	–	0.0181 µM	0.0225 µM	–
GAACCCAAGGUGAGGAUAUUCGAAGCAACAAAAGGGAAGAAGGCACAUGAGGAUCACCCAUGUAAGAAAGAUAA	0.00835 µM	0.00952 µM	–	–	–
AGGAAAGAAGAAGGAUAUCAGUUACGGACAUGAGGAUCACCCAUGUACGUAGGGUGAACCCUGAUUGAGAAGGUCUGUGUUUUA	–	–	0.0231 µM	0.0134 µM	–
AGAAGGGACGAGAAGGUACGAUCGAGUAAACUAUGAUAUGGGCACAUGAGGAUCACCCAUGUAUGUAAGGAUAUCGCAUCUCCA	–	–	0.0505 µM	0.0411 µM	–
UCAUAGUCAGGAUAUUUAUUUGGCGGAGACUGCGGCCACCGAAAGAAGGGACAUGAGGAUCACCCAUGUAUCGG	0.0163 µM	0.0269 µM	–	–	–
GCCGCCGGUGCUUCAUUCCCUGAGCGACGGCGAGGACCGGUACGGCCGCCACUCGGCUCGGUACAUGAGGAUCACCCAUGUCUUU	–	–	–	–	apparent Kd (designed as: OFF switch for tryptophan, no ligand): 0.0447 µM; apparent Kd (ligand present: tryptophan, designed as: OFF switch for tryptophan): 0.0546 µM
ACUCCACAUGAGGAUCACCCAUGUUAUAAGUAGGUAGGAUAUCACACAAACUUACAUGGAUGAGAAGGACCGGUCC	–	–	0.328 µM	0.21 µM	–
AACAGACGAGACGAUACCAGUCUCUUAGCGCACAUGAGGAUCACCCAUGUUGGCAAGCUCGACCCUUGGCAGCGUACCUUUGAUC	–	–	–	–	apparent Kd (designed as: ON switch for theophylline, no ligand): 0.0244 µM; apparent Kd (ligand present: theophylline, designed as: ON switch for theophylline): 0.014 µM
